Drawing on ChEMBL document CHEMBL4706613, “Novel 3-substituted coumarins as selective human carbonic anhydrase IX and XII inhibitors: Synthesis, biological and molecular dynamics analysis” (Eur J Med Chem, 2021), this text covers Ki for 20 compounds.

Assay [1] deals with T1, Carbonic anhydrase 9 (Homo sapiens, UniProt Q16790). Description: Inhibition of human CA9 preincubated for 6 hrs by phenol red dye based stopped flow CO2 hydration assay. The procedure, abridged: (§1)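 Ki values are the mean of three separate assays, with errors within ±5–10% of the reported values. Coumarin derivatives were incubated with the enzyme for 6 h before measurement.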

Assay [2] deals with T2, Carbonic anhydrase 2 (Homo sapiens, UniProt P00918). Briefly: Inhibition of human CA2 preincubated for 6 hrs by phenol red dye based stopped flow CO2 hydration assay. In short, it runs like this:
as §1

Assay [3] concerns the target T3, Carbonic anhydrase 1 (Homo sapiens, UniProt P00915). Briefly: Inhibition of human CA1 preincubated for 6 hrs by phenol red dye based stopped flow CO2 hydration assay. The procedure, abridged:
as §1

Assay [4] has as its target T1, Carbonic anhydrase 9. Description: Inhibition of human CA9 preincubated for 15 mins by phenol red dye based stopped flow CO2 hydration assay.
The target in assay [5] is T2, Carbonic anhydrase 2. Briefly: Inhibition of human CA2 preincubated for 15 mins by phenol red dye based stopped flow CO2 hydration assay.
Assay [6] deals with T3, Carbonic anhydrase 1. Briefly: Inhibition of human CA1 preincubated for 15 mins by phenol red dye based stopped flow CO2 hydration assay.
For the next assay, the target named is Carbonic anhydrase 12 (Homo sapiens, UniProt O43570). Briefly: Inhibition of human CA12 preincubated for 6 hrs by phenol red dye based stopped flow CO2 hydration assay.
Chain of Carbonic anhydrase 12 (O43570 whole entry): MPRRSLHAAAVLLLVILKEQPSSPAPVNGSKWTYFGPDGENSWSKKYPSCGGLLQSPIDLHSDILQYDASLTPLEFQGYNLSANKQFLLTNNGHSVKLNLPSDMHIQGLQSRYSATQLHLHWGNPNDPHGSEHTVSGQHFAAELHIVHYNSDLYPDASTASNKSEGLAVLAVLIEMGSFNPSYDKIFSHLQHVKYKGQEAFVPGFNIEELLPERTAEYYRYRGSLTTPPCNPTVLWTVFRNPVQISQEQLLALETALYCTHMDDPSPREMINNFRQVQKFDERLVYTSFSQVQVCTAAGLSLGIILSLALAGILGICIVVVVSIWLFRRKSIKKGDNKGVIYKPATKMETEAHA

T3 sequence (P00915 whole entry): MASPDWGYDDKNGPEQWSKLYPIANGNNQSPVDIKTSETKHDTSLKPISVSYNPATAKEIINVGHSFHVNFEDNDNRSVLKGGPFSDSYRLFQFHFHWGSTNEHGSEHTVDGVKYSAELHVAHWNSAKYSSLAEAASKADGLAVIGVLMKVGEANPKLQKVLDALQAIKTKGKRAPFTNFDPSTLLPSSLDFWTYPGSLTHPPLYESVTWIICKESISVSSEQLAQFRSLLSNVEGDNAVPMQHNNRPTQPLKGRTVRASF

Turning to `Cc1ccc(S(=O)(=O)CC(=O)c2cc3ccccc3oc2=O)cc1`, the Ki (as a rule, the dissociation constant of the complex between target and ligand, obtained from inhibition or displacement) was 66.3 nM at Carbonic anhydrase 9 [1], more than 100000 nM at Carbonic anhydrase 2 [2] and more than 100000 nM on Carbonic anhydrase 1 [3].

For the compound `O=c1oc2ccc(Br)cc2cc1/C(CS(=O)(=O)c1ccccc1)=N/Nc1ccccc1`, the Ki on Carbonic anhydrase 9 [1] was 4640 nM; on Carbonic anhydrase 2 [2] it was more than 100000 nM; at Carbonic anhydrase 1 [3], more than 100000 nM.

Take `Cc1ccc(S(=O)(=O)C/C(=N\Nc2ccc(S(N)(=O)=O)cc2)c2cc3ccccc3oc2=O)cc1`: the results for the Ki at Carbonic anhydrase 9 [4], on Carbonic anhydrase 2 [5] and on Carbonic anhydrase 1 [6] were 76 nM, 560 nM and 2600 nM, respectively.

Regarding `O=c1oc2ccccc2cc1/C(CS(=O)(=O)c1ccccc1)=N/Nc1ccccc1`, the Ki on Carbonic anhydrase 9 [1] was 1500 nM; at Carbonic anhydrase 2 [2], more than 100000 nM; at Carbonic anhydrase 1 [3], more than 100000 nM.

Take `Cc1ccc(S(=O)(=O)C/C(=N\Nc2ccc(S(N)(=O)=O)cc2)c2cc3cc(Br)ccc3oc2=O)cc1`: the results for the inhibition constant (Ki) at Carbonic anhydrase 2 [5] and at Carbonic anhydrase 1 [6] were 538 nM and 3960 nM, respectively.

`Cc1ccc(S(=O)(=O)C/C(=N\Nc2ccccc2)c2cc3cc(Br)ccc3oc2=O)cc1`: the values for the inhibitory constant (Ki) at Carbonic anhydrase 9 [1], on Carbonic anhydrase 2 [2] and at Carbonic anhydrase 1 [3] were 8110 nM, more than 100000 nM and more than 100000 nM, respectively.

`NS(=O)(=O)c1ccc(C(=O)N/N=C(\CS(=O)(=O)c2ccccc2)c2cc3ccccc3oc2=O)cc1`: the inhibitory constant (Ki) at Carbonic anhydrase 9 [4] is 18.6 nM; at Carbonic anhydrase 2 [5], 225 nM; on Carbonic anhydrase 1 [6], 1540 nM.

As for `NS(=O)(=O)c1ccc(N/N=C(\CS(=O)(=O)c2ccccc2)c2cc3ccccc3oc2=O)cc1`, the inhibition constant Ki at Carbonic anhydrase 9 [4] worked out at 89.1 nM; at Carbonic anhydrase 2 [5] it was 442 nM; on Carbonic anhydrase 1 [6], 824 nM.

For the compound `O=C(CS(=O)(=O)c1ccccc1)c1cc2cc(Br)ccc2oc1=O`, the inhibitory constant (Ki) was 76.6 nM at Carbonic anhydrase 9 [1], more than 100000 nM at Carbonic anhydrase 2 [2] and more than 100000 nM on Carbonic anhydrase 1 [3].

On to `O=C(N/N=C(\CS(=O)(=O)c1ccccc1)c1cc2cc(Br)ccc2oc1=O)c1ccccc1`, for which the Ki on Carbonic anhydrase 9 [1] is 8860 nM; on Carbonic anhydrase 2 [2] it was more than 100000 nM; on Carbonic anhydrase 1 [3], more than 100000 nM.

As for `C/C(=N\NC(=O)c1ccc(S(N)(=O)=O)cc1)c1cc2cc(Br)ccc2oc1=O`, the inhibition constant Ki on Carbonic anhydrase 9 [4] was determined as 19.8 nM; at Carbonic anhydrase 2 [5] it was 12.1 nM; on Carbonic anhydrase 1 [6], 92.5 nM.

For the compound `O=C(CS(=O)(=O)c1ccccc1)c1cc2ccccc2oc1=O`, the Ki at Carbonic anhydrase 9 [1] is 41.4 nM; at Carbonic anhydrase 2 [2], more than 100000 nM; on Carbonic anhydrase 12 it was 60.1 nM; at Carbonic anhydrase 1 [3] it was more than 100000 nM.

In the case of `O=C(N/N=C(\CS(=O)(=O)c1ccccc1)c1cc2ccccc2oc1=O)c1ccccc1`, the figures for the Ki on Carbonic anhydrase 9 [1], at Carbonic anhydrase 2 [2] and at Carbonic anhydrase 1 [3] were 16000 nM, more than 100000 nM and more than 100000 nM, respectively.

Compound `C/C(=N\Nc1ccc(S(N)(=O)=O)cc1)c1cc2cc(Br)ccc2oc1=O` displayed an inhibition constant (Ki) on Carbonic anhydrase 9 [4] of 24.2 nM.

For the compound `Cc1ccc(S(=O)(=O)CC(=O)c2cc3cc(Br)ccc3oc2=O)cc1`, the inhibition constant Ki on Carbonic anhydrase 9 [1] was 87.2 nM; at Carbonic anhydrase 2 [2], more than 100000 nM; at Carbonic anhydrase 1 [3], more than 100000 nM.

On to `NS(=O)(=O)c1ccc(N/N=C(\CS(=O)(=O)c2ccccc2)c2cc3cc(Br)ccc3oc2=O)cc1`, for which the results for the Ki at Carbonic anhydrase 9 [4], on Carbonic anhydrase 2 [5] and on Carbonic anhydrase 1 [6] were 63.6 nM, 276 nM and 3460 nM, respectively.

Regarding `C/C(=N\NC(=O)c1ccc(S(N)(=O)=O)cc1)c1cc2ccccc2oc1=O`, the Ki is 31.6 nM on Carbonic anhydrase 9 [4], 26.3 nM on Carbonic anhydrase 2 [5] and 77.6 nM on Carbonic anhydrase 1 [6].

For the compound `Cc1ccc(S(=O)(=O)C/C(=N\Nc2ccccc2)c2cc3ccccc3oc2=O)cc1`, the results for the inhibition constant (Ki) on Carbonic anhydrase 9 [1], on Carbonic anhydrase 2 [2] and at Carbonic anhydrase 1 [3] were 3940 nM, more than 100000 nM and more than 100000 nM, respectively.

Consider `C/C(=N\Nc1ccc(S(N)(=O)=O)cc1)c1cc2ccccc2oc1=O`, for which the Ki on Carbonic anhydrase 9 [4] stood at 43.8 nM.

Consider `Cc1ccc(S(=O)(=O)C/C(=N\NC(=O)c2ccc(S(N)(=O)=O)cc2)c2cc3ccccc3oc2=O)cc1`, for which the Ki on Carbonic anhydrase 9 [4] was determined as 42.1 nM; on Carbonic anhydrase 2 [5] it was 365 nM; on Carbonic anhydrase 1 [6] it was 1350 nM.
